Tb MetRS inh: blocks T. brucei methionyl-tRNA synthetase activity | purified T. brucei MetRS, ATP depletion, Kinase-Glo luminescence | inhibition, % at 11.9 µM | hit rate 0.4% among 360,000;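 active means inhibition above a per-plate cutoff of the control wells' mean inhibition plus 3 SD, cut at about 5.5% in these data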;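 further: 0% = DMSO wells median and 100% = median of wells with control inhibitor compound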
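Dosing: 11.9 µM single point; system: parasite MetRS enzyme; technique: luminescence of leftover ATP; times: 15 min enzyme-compound preincubation, 2 h reaction, 10 min detection, 25 °C; replicates: each compound tested once; read-out basis: percent inhibition relative to median high and low control wells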
CHOP inh: CHOP inhibition in unfolded protein response. CHO-K1 CHOP-promoter luciferase, tunicamycin-induced, 15-18 h. inhibition, % at 10 µM. hit rate 3.8% among 220,000;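 active means compounds that reduced the stress-induced luciferase reporter signal by more than about 70% of percent inhibition, limit read from the data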;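 further: 0% = tunicamycin plus vehicle and 100% = wells without tunicamycin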
MPTP inh: inhibitors of mitochondrial permeability transition pore | isolated mouse mitochondria, Ca2+ swelling absorbance, 30 min | hit rate 1.4% among 360,000 | inhibition, % at 10 µM;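 active means inhibition of 50% or more, scaled per plate between neutral and stimulator controls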;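 further: 0% = DMSO wells given calcium and 100% = 1 mM EGTA wells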
NR3A LBD binder: modulators (binders) of human NR3A ligand-binding domain; NR3A LBD differential scanning fluorimetry, Tm shift; 0% = protein alone, 100% = glycine-bound protein; Tm shift relative to glycine control, % at 25 µM; hit rate 2.5% among 340,000;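 active means melting temperature shift of at least 10% of the positive control shift, at one fixed dose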
EBV gp42 block: EBV gp42 inhibition; AID 1085; inhibition, % (tested at 21.74 µM); Q1HVG2; Fluorescence polarization binding assay, mP read-out; hit rate 0.42% among 220,000; in the data active means inhibition above about 50%
Target sequence (Q1HVG2 whole entry, looked up): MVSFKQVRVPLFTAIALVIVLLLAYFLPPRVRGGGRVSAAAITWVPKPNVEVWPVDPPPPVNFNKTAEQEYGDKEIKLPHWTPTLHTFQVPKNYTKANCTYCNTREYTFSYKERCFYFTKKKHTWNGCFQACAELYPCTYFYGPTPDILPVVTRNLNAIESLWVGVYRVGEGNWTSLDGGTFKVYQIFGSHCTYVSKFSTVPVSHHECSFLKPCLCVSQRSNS
WT yeast gro inh: growth inhibition of WT yeast, mitochondrial fusion screen | mitochondrial fusion phenotypic screen, WT strain | inhibition, % at 10 µM | hit rate 2.1% among 190,000; in the data active means inhibition above about 58%; tested in S. cerevisiae
* = called active by the depositor; nt = not tested or not shown. Hits are enriched below; roughly 6.4% of the tested compounds scored in any of these assays.

SMILES	Tb MetRS inh	CHOP inh	MPTP inh	NR3A LBD binder	EBV gp42 block	WT yeast gro inh
CC(=O)c1cccc(NC(=O)NNC(=O)c2ccc(-c3ccccc3)cc2)c1	0.2	nt	1.3	-0.8	nt	nt
CSc1nc(NCc2ccco2)c2ccccc2n1	0.3	20.8	-0.4	0.9	7.5	12.6
COc1ccc(C)cc1NC(=O)C(Sc1nnnn1C)c1ccccc1 (configuration not stated)	-1.0	6.1	-4.7	0.5	-8.3	-6.4
CCOc1ccc(C(=O)CCC(=O)N2CCN(c3ccccc3O)CC2)cc1	-0.6	nt	0.7	0.4	nt	nt
C=CCn1c(=O)c(C(C)=O)cn(N(C)c2ncc(C(F)(F)F)cc2Cl)c1=O	-1.6	24.3	0.3	2.6	-5.1	-16.3
COc1ccc([N+](=O)[O-])cc1NC(=S)NC(NC(C)=O)C(Cl)(Cl)Cl (configuration not stated)	-0.4	18.2	9.0	-5.9	-3.6	nt
O=C1CC(N2CCN(CCc3ccccn3)CC2)C(=O)N1c1ccc(Cl)cc1 (configuration not stated)	-0.9	16.6	-1.5	0.6	2.6	-13.5
CCC(=O)Nc1ccc(NC(=O)/C=C/c2ccc(Cl)cc2)cc1	-0.7	-16.1	-0.4	19.6*	9.3	0.5
O=C(Oc1ccc(-c2nnco2)cc1)N(c1ccccc1)c1ccccc1	-0.5	21.2	-0.5	-0.1	-12.8	58.3*
COCCN(Cc1nnc(-c2cccs2)o1)C(=O)CN1C(=O)NC2(CCCCC2)C1=O	-0.3	nt	1.1	-1.6	nt	nt
C=CCOc1cccc(C2C(C(=O)c3ccc(C)o3)=C(O)C(=O)N2c2nccs2)c1 (configuration not stated)	-0.2	2.8	-6.5	1.0	179.1*	-1.3
CCCCC(NC(C)=O)c1nc2ccccc2n1CCC (configuration not stated)	-0.8	7.0	-1.0	-1.7	-29.0	3.6
CCn1cc(Br)c(C(=O)Nc2ccc(F)c(Cl)c2)n1	-0.8	8.0	1.9	15.2*	3.4	15.7
Cc1ccccc1NC(=O)C(=O)N/N=C/c1cccc(Br)c1	-0.3	-11.2	1.7	34.3*	3.3	-4.3
S=C(NNc1nc(Nc2ccccc2)nc(N2CCCCC2)n1)NC1CCCCC1	-0.2	83.4*	1.2	-1.0	-1.8	13.7
COc1ccc(C2=NN(S(C)(=O)=O)C(c3cccs3)C2)cc1 (configuration not stated)	-2.0	-20.7	-1.6	0.8	-27.5	-14.8
Cc1cccc2cc(/C=C3\N=C(c4ccccc4)OC3=O)c(N3CCOCC3)nc12	0.1	69.2	5.3	-0.4	135.4*	-0.8
NC(=O)CC(NC(=O)Cc1cccc2ccccc12)c1ccc(NC2CC3CCC2C3)c([N+](=O)[O-])c1 (configuration not stated)	-0.3	nt	0.4	-5.9	nt	nt
Oc1cc2c(cc1C(c1ccc(Cl)c(Cl)c1)N1CCCC1)OCO2 (configuration not stated)	1.5	-49.9	0.0	39.5*	8.5	45.1
COc1ccc(CCNC(=O)CN2CCN(c3cccc(C(F)(F)F)c3)CC2)cc1	-2.2	86.0*	4.0	2.5	4.0	7.9
Cc1ccc2c(c1)c1c(n2CC(O)Cn2nc(C)c(Br)c2C)C(=O)CCC1 (configuration not stated)	-1.1	71.7*	26.3	-0.4	-8.7	6.8
COc1ccc(C(=O)Nc2nc(C)c3cc4c(cc3n2)OCO4)cc1	0.0	72.4*	0.5	-2.7	-7.8	11.0
CC(C(=O)Nc1ccccc1)N(C)CCOc1ccc(Br)cc1 (configuration not stated)	0.2	83.6*	4.4	-25.6	4.3	40.5
c1ccc(CNc2ncnc3sccc23)cc1	-0.1	nt	25.8	0.9	nt	nt
O=C(COC(=O)C1COc2ccccc2O1)NC(=O)Nc1ccc2c(c1)OCCO2 (configuration not stated)	0.2	33.2	-0.6	0.1	1.6	98.7*
SMILES	Tb MetRS inh	CHOP inh	MPTP inh	NR3A LBD binder	EBV gp42 block	WT yeast gro inh
CCOC(=O)c1c(C)[nH]c(C)c1C(=O)CSc1nc2ccccc2c(=O)n1-c1ccc(Cl)cc1	-0.4	22.0	1.6	-2.3	-21.4	33.9
O=C(COc1ccc([N+](=O)[O-])cc1)NNC(=S)NC(=O)c1ccc(Br)cc1	0.6	-15.0	-0.5	-2.1	-23.7	70.1*
N#CC1=C(N)OC2=C(CCC/C2=C/c2ccoc2)C1c1ccoc1 (configuration not stated)	nt	-25.5	nt	nt	-3.6	-20.7
COc1cccc(C=O)c1OCCN1C(=O)c2ccccc2C1=O	-1.2	nt	0.4	-2.4	nt	nt
O=C(Nc1ccc(-c2cn3c(n2)SCC3)cc1)c1ccc2ccccc2n1	-0.2	-13.9	0.5	21.5*	-5.1	13.3
CSc1nc(N2CCN(c3ccccc3Cl)CC2)c2ccccc2n1	-0.7	7.2	0.5	1.5	-1.4	62.6*
S=C(c1ccc(-c2cc(Cl)ccc2Cl)o1)N1CCCCC1	0.5	16.8	4.6	0.2	-25.7	49.8
COc1ccc(-c2nsc3c(N4CCCCC4C)ncnc23)cc1 (configuration not stated)	0.0	92.7*	-0.1	-2.3	-8.5	74.6*
Cc1cc(Nc2nc3ccccc3nc2Cl)n(-c2ccccc2)n1	-0.1	29.0	-0.6	-0.5	-15.5	-5.5
O=C(N/N=C/c1cc([N+](=O)[O-])ccc1Cl)c1cc(-c2ccccc2)nc2ccccc12	0.5	9.4	40.1	-0.9	-11.9	nt
Cc1cccc(C)c1OCc1cc(C(=O)N2CCN3CCCC3C2)no1 (configuration not stated)	-0.1	nt	-1.6	12.6*	nt	nt
CCOC(=O)/C(=C/C=C1\Sc2cc(C)c(C)cc2N1CC)C(C)=O	-0.8	93.6*	-2.9	1.6	-291.2	45.4
C/C(=N\NC(=O)CNc1cccc(C)c1)c1ccc(Br)s1	0.2	38.7	2.5	11.5*	5.6	6.1
COc1cccc(/C=N/NC(=O)c2nnn(-c3nonc3N)c2C(C)C)c1OCc1ccc(F)cc1	0.3	nt	-2.3	5.5	nt	nt
O=C(COC(=O)c1ccc(S(=O)(=O)NCc2ccco2)cc1)c1ccccc1	-0.3	31.3	-0.6	-1.2	-15.5	-7.8
CCOC(=O)c1c(CC(C)C)csc1/N=C/C1C(=O)CC(C)(C)CC1=O	0.0	71.8*	2.3	6.3	-26.1	-0.9
O=C(c1cc2cc(Cl)ccc2oc1=O)N1CCN(c2ccccn2)CC1	0.7	nt	3.7	-1.4	nt	nt
O=C(NC(=S)N(Cc1ccccc1)c1ccccn1)C1CC1	-1.0	-11.9	-0.6	17.5*	-13.7	-12.1
Cn1cccc1/C=N\NC(=O)C1COc2ccc(C(C)(C)C)cc2O1 (configuration not stated)	0.1	nt	1.9	-8.9	nt	nt
Cc1ccccc1CN1CCN(S(=O)(=O)c2ccc(F)cc2)CC1	-0.9	87.9*	0.1	0.2	0.2	28.3
CCC(/C=C1\Sc2ccc(OC)cc2N1CC)=C\c1sc2ccc(OC)cc2[n+]1CCCS(=O)(=O)[O-]	-0.3	49.7	6.6	-0.1	-2.3	74.6*
Cc1nc2ccccc2n1CCc1nc2c3ccccc3nc(SCC(=O)NCc3ccco3)n2n1	-0.3	72.2*	0.1	-0.2	-5.9	-21.1
CCOC(=O)c1sc(N)c(C(=O)OCC)c1C	-0.4	-22.8	1.5	-0.6	-9.4	nt
COC(=O)Cn1c(=NC(=O)c2sc3ccccc3c2Cl)sc2cc(S(N)(=O)=O)ccc21	-1.1	23.7	-2.0	12.6*	20.0	-4.0
Oc1ccc(Br)cc1-c1cc(-c2ccco2)[nH]n1	-0.7	79.9*	-3.1	18.8*	17.9	73.1
CCO[C@@H]1OC(C(=O)NC2CC2)=C[C@H](c2ccc(Br)cc2)[C@H]1CCCO	-0.3	0.8	-0.6	-1.1	-9.3	nt
